In PMC9780517 (Experimental and Therapeutic Medicine, 2022):
“Also recorded” adds a separate entry of the source.

What was measured:
[1] = after intravenous administration; cited from earlier work
hiPSC-CMs [2] = assay: Myocardial cell activity; format: cell-based, human; details: for Effect on Ampl (cell activity / cell viability) / Effect on BPM (beats per minute): concentration relative to ETPC
Procedure, shortened: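 Human iPSC-derived cardiomyocytes (mostly ventricular; four batches) were grown 14-21 days on fibronectin-coated impedance/field-potential sensor plates at 37°C, 5% CO2. The medium was changed on dosing day, and test compound was added 3-4 h later, with 0.1% DMSO as control. Reads were taken every 30 min for 2 h, then every 2 h for >24 h. There were 3-4 concentrations, triplicate wells each. Ampl and BPM were normalized to pre-dose values.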

hiPSC-CMs [3] = assay: Field potential; format: cell-based, human; details: for FPDc prolongation (in words): concentration relative to ETPC
[4] = ref 21 (Blinova et al); cited from earlier work

SMILES	Effect on Ampl (cell activity / cell viability) (hiPSC-CMs [2])	Effect on BPM (beats per minute) (hiPSC-CMs [2])	Arrhythmia-like waveforms (in words) (hiPSC-CMs [3])	further results
CCCCc1oc2ccccc2c1C(=O)c1cc(I)c(OCCN(CC)CC)c(I)c1 [Amiodarone]	decreased the cell activity of cardiomyocytes at concentrations greater than ETPC	decreased BPM at a concentration greater than ETPC	–	TdP incidence [1]: ~ 15%
COc1ccc(CCN2CCC(Nc3nc4ccccc4n3Cc3ccc(F)cc3)CC2)cc1 [Astemizole]	decreased the activity of cardiomyocytes at a concentration higher than ETPC	decrease BPM	caused arrhythmia-like waveforms	–
CN1CCN(CCCCN2C(=O)CN(/N=C/c3ccc(-c4ccc(Cl)cc4)o3)C2=O)CC1 [Azimilide]	–	–	induce arrhythmia-like waveforms	FPDc prolongation (in words) (hiPSC-CMs [3]): FPDc prolongation at concentrations lower than ETPC
CC(C)COCC(CN(Cc1ccccc1)c1ccccc1)N1CCCC1 (stereo not drawn) [Bepridil]	–	–	induce arrhythmia-like waveforms	Concentration at which arrhythmia-like waveforms were observed (hiPSC-CMs [3]): 312.5 times of the ETPC; FPDc prolongation (in words) (hiPSC-CMs [3]): not induce FPDc prolongation; also recorded: no FPDc prolongation was observed; Predicted risk, LR model of Blinova et al [4]: low-risk
CN(C)CCCN1c2ccccc2Sc2ccc(Cl)cc21 [Chlorpromazine]	decreased the activity of cardiomyocytes at a concentration higher than ETPC	decrease BPM	–	Predicted risk, LR model of Blinova et al [4]: low-risk
COc1cc(N)c(Cl)cc1C(=O)NC1CCN(CCCOc2ccc(F)cc2)CC1OC (stereo not drawn) [Cisapride]	decreased the activity of cardiomyocytes at a concentration higher than ETPC	decrease BPM	–	–
CC[C@H]1OC(=O)[C@H](C)[C@@H](O[C@H]2C[C@@](C)(OC)[C@@H](O)[C@H](C)O2)[C@H](C)[C@@H](O[C@@H]2O[C@H](C)C[C@H](N(C)C)[C@H]2O)[C@](C)(OC)C[C@@H](C)C(=O)[C@H](C)[C@@H](O)[C@]1(C)O [Clarithromycin]	decreased the activity of cardiomyocytes at a concentration higher than ETPC	decrease BPM	–	FPDc prolongation (in words) (hiPSC-CMs [3]): no FPDc prolongation was observed; also recorded: FPDc showed shortening; FPDc prolongation at the highest concentration (hiPSC-CMs [3]; highest concentration of 100 µM, repeated in triplicate): no FPDc prolongation was observed
CN1CCN(C2=Nc3cc(Cl)ccc3Nc3ccccc32)CC1 [Clozapine]	–	–	caused arrhythmia-like waveforms	Concentration at which FPDc prolongation was observed (hiPSC-CMs [3]): 42 % of the ETPC
COc1ccc([C@@H]2Sc3ccccc3N(CCN(C)C)C(=O)[C@@H]2OC(C)=O)cc1 [Diltiazem]	decreased the activity of cardiomyocytes at a concentration higher than ETPC	BPM was decreased	–	–
CC(C)N(CCC(C(N)=O)(c1ccccc1)c1ccccn1)C(C)C (stereo not drawn) [Disopyramide]	decreased cell activity at concentrations less than ETPC	–	induce arrhythmia-like waveforms	FPDc prolongation (in words) (hiPSC-CMs [3]): FPDc prolongation at concentrations lower than ETPC
CN(CCOc1ccc(NS(C)(=O)=O)cc1)CCc1ccc(NS(C)(=O)=O)cc1 [Dofetilide]	–	–	no arrhythmia-like events were observed; also recorded: No arrhythmia-like waveforms were observed	Beating of the cells at the maximum concentration (hiPSC-CMs [2]; 0.3 µm (150 times of the ETPC)): cells stopped beating; Concentration at which arrhythmia-like waveforms were observed (hiPSC-CMs [3]): > 150 times of the ETPC; FPDc prolongation (in words) (hiPSC-CMs [3]): FPDc prolongation at concentrations higher than ETPC
O=c1[nH]c2ccccc2n1CCCN1CCC(n2c(=O)[nH]c3cc(Cl)ccc32)CC1 [Domperidone]	–	–	caused arrhythmia-like waveforms	–
O=C(CCCN1CC=C(n2c(=O)[nH]c3ccccc32)CC1)c1ccc(F)cc1 [Droperidol]	decreased the activity of cardiomyocytes at a concentration higher than ETPC	decrease BPM	caused arrhythmia-like waveforms	–
O=C(NCC1CCCCN1)c1cc(OCC(F)(F)F)ccc1OCC(F)(F)F (stereo not drawn) [Flecainide]	–	–	–	Concentration at which arrhythmia-like waveforms were observed (hiPSC-CMs [3]): 1.33 times of the ETPC
CCCCCCCN(CC)CCCC(O)c1ccc(NS(C)(=O)=O)cc1 (stereo not drawn) [Ibutilide]	decreased cell activity at concentrations less than ETPC	BPM decrease at concentrations less than ETPC	induce arrhythmia-like waveforms	Concentration at which arrhythmia-like waveforms were observed (hiPSC-CMs [3]): 10 % of the ETPC; FPDc prolongation (in words) (hiPSC-CMs [3]): FPDc prolongation at concentrations lower than ETPC
CCOC(=O)N1CCC(=C2c3ccc(Cl)cc3CCc3cccnc32)CC1 [Loratadine]	decreased the activity of cardiomyocytes at a concentration higher than ETPC	–	–	–
CCC(=O)C(CC(C)N(C)C)(c1ccccc1)c1ccccc1 (stereo not drawn) [Methadone]	decreased the cell activity of cardiomyocytes at concentrations greater than ETPC	decreased BPM at a concentration greater than ETPC	–	–

SMILES	Effect on Ampl (cell activity / cell viability) (hiPSC-CMs [2])	Effect on BPM (beats per minute) (hiPSC-CMs [2])	Arrhythmia-like waveforms (in words) (hiPSC-CMs [3])	further results
COCCc1ccc(OCC(O)CNC(C)C)cc1 (stereo not drawn) [Metoprolol]	decreased the activity of cardiomyocytes at a concentration higher than ETPC	BPM was decreased	–	Concentration at which FPDc prolongation was observed (hiPSC-CMs [3]): 6 % of the ETPC
Cc1cccc(C)c1OCC(C)N (stereo not drawn) [Mexiletine]	decreased the activity of cardiomyocytes at a concentration higher than ETPC	BPM was decreased	–	Concentration at which FPDc prolongation was observed (hiPSC-CMs [3]): 1.2 times of the ETPC
COc1c(N2C[C@@H]3CCCN[C@@H]3C2)c(F)cc2c(=O)c(C(=O)O)cn(C3CC3)c12 [Moxifloxacin]	–	decreased BPM at a concentration greater than ETPC	–	–
NC(=O)c1cccnc1 [Nicotinamide]	decreased the cell activity of cardiomyocytes at concentrations greater than ETPC	decreased BPM	–	–
COC(=O)C1=C(C)NC(C)=C(C(=O)OC)C1c1ccccc1[N+](=O)[O-] [Nifedipine]	decreased the activity of cardiomyocytes at a concentration higher than ETPC	–	–	–
CCOC(=O)C1=C(C)NC(C)=C(C(=O)OC)C1c1cccc([N+](=O)[O-])c1 (stereo not drawn) [Nitrendipine]	decreased the activity of cardiomyocytes at a concentration higher than ETPC	–	–	Concentration at which arrhythmia-like waveforms were observed (hiPSC-CMs [3]): 331.1 times of the ETPC
Cc1nccn1CC1CCc2c(c3ccccc3n2C)C1=O (stereo not drawn) [Ondansetron]	decreased the activity of cardiomyocytes at a concentration higher than ETPC	decrease BPM	caused arrhythmia-like waveforms	Concentration at which arrhythmia-like waveforms were observed (hiPSC-CMs [3]): 81 % of the ETPC
O=c1[nH]c2ccccc2n1C1CCN(CCCC(c2ccc(F)cc2)c2ccc(F)cc2)CC1 [Pimozide]	decreased the activity of cardiomyocytes at a concentration higher than ETPC	decrease BPM	caused arrhythmia-like waveforms	–
C=C[C@H]1C[N@@]2CC[C@H]1C[C@@H]2[C@@H](O)c1ccnc2ccc(OC)cc12 [Quinidine]	decreased cell activity at concentrations less than ETPC	BPM decrease at concentrations less than ETPC	induce arrhythmia-like waveforms	FPDc prolongation (in words) (hiPSC-CMs [3]): FPDc prolongation at concentrations lower than ETPC
COc1ccccc1OCC(O)CN1CCN(CC(=O)Nc2c(C)cccc2C)CC1 (stereo not drawn) [Ranolazine]	–	–	–	Concentration at which FPDc prolongation was observed (hiPSC-CMs [3]): 51 % of the ETPC; Concentration at which arrhythmia-like waveforms were observed (hiPSC-CMs [3]): 15.4 times of the ETPC
Cc1nc2n(c(=O)c1CCN1CCC(c3noc4cc(F)ccc34)CC1)CCCC2 [Risperidone]	decreased the activity of cardiomyocytes at a concentration higher than ETPC	decrease BPM	caused arrhythmia-like waveforms	Concentration at which arrhythmia-like waveforms were observed (hiPSC-CMs [3]): 555.6 times of the ETPC; Predicted risk, LR model of Blinova et al [4]: low-risk
CC(C)NCC(O)c1ccc(NS(C)(=O)=O)cc1 (stereo not drawn) [Sotalol]	–	BPM decrease at concentrations less than ETPC	induce arrhythmia-like waveforms	FPDc prolongation (in words) (hiPSC-CMs [3]): FPDc prolongation at concentrations lower than ETPC
CC/C(=C(\c1ccccc1)c1ccc(OCCN(C)C)cc1)c1ccccc1 [Tamoxifen]	decreased the activity of cardiomyocytes at a concentration higher than ETPC	BPM was decreased	–	Concentration at which arrhythmia-like waveforms were observed (hiPSC-CMs [3]): 142.9 times of the ETPC
CC(C)(C)c1ccc(C(O)CCCN2CCC(C(O)(c3ccccc3)c3ccccc3)CC2)cc1 (stereo not drawn) [Terfenadine]	decreased the activity of cardiomyocytes at a concentration higher than ETPC	decrease BPM	–	–
COc1cc2c(Nc3ccc(Br)cc3F)ncnc2cc1OCC1CCN(C)CC1 [Vandetanib]	–	BPM decrease at concentrations less than ETPC	induce arrhythmia-like waveforms	FPDc prolongation (in words) (hiPSC-CMs [3]): FPDc prolongation at concentrations higher than ETPC
COc1ccc(CCN(C)CCCC(C#N)(c2ccc(OC)c(OC)c2)C(C)C)cc1OC (stereo not drawn) [Verapamil]	decreased the activity of cardiomyocytes at a concentration higher than ETPC	–	–	–
